{"source": "ChEMBL document CHEMBL4477202", "about": "“Synthesis and evaluation of duocarmycin SA analogs incorporating the methyl 1,2,8,8a-tetrahydrocyclopropa[c]imidazolo[4,5-e]indol-4-one-6-carboxylate (CImI) alkylation subunit” (Bioorg Med Chem, 2016)", "key": {"L1210": {"system": "L1210", "assay": "Cytotoxicity against mouse L1210 cells assessed as cell growth inhibition", "type": "functional, cell-based"}, "Betapolyomavirus macacae [1]": {"system": "Betapolyomavirus macacae", "assay": "Induction of alkylation at Simian virus 40 150-bp DNA w794 at 10^-5 to 10^-7/M after 24 hrs by PAGE and autoradiography method", "outline": "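w794 DNA incubated with agent at 23 °C for 24 h. Unbound agent was removed by EtOH precipitation, then the DNA was heated at 100 °C for 30 min to cleave strands at alkylated sites. Fragments were resolved by 8% denaturing PAGE against Sanger G, C, A and T sequencing lanes and untreated control DNA, and detected by autoradiography.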"}, "Betapolyomavirus macacae [2]": {"system": "Betapolyomavirus macacae", "assay": "Induction of alkylation at Simian virus 40 150-bp DNA w794 after 24 hrs by PAGE and autoradiography method", "outline": "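Labelled w794 DNA incubated with agent at 23 °C for 24 h. Unbound agent removed by EtOH precipitation, then thermolysis at 100 °C for 30 min to cleave strands at alkylation sites. Fragments resolved by 8% denaturing PAGE and read by autoradiography, alongside untreated control DNA and Sanger G, C, A, T sequencing lanes.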"}, "[3]": {"assay": "Solvolysis reactivity of the compound in presence of Pb(acac)2 at 23 degC in MeoH solution by UV spectrophotometry"}, "[4]": {"assay": "Solvolysis reactivity of the compound in phosphate buffer assessed as half life at pH 3 upto 187 hrs by UV spectrophotometry", "outline": "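UV spectra taken hourly for the first 8 h, then every 12 h, over 0–187 h until absorbance stopped changing. Rate constant and t1/2 derived from initial (A_i) and final (A_f) absorbance.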"}, "[5]": {"assay": "Solvolysis reactivity of the compound in presence of Ni(acac)2 at 23 degC in MeoH solution by UV spectrophotometry"}, "[6]": {"assay": "Solvolysis reactivity of the compound in presence of Cu(acac)2 at 23 degC in MeoH solution by UV spectrophotometry"}, "[7]": {"assay": "Solvolysis reactivity of the compound in presence of Zn(acac)2 at 23 degC in MeoH solution by UV spectrophotometry"}, "[8]": {"assay": "Solvolysis reactivity of the compound in presence of Cd(acac)2 at 23 degC in MeoH solution by UV spectrophotometry"}, "[9]": {"assay": "Solvolysis reactivity of the compound in phosphate buffer at pH 7 upto 187 hrs by UV spectrophotometry"}, "[10]": {"assay": "Solvolysis reactivity of the compound in aqueous buffer assessed as solvolytic rate constant at pH 2 by UV spectrophotometry"}, "[11]": {"assay": "Solvolysis reactivity of the compound in aqueous buffer assessed as half life at pH 2 by UV spectrophotometry"}}, "note": "Active and inactive are the calls of the source. No cut-off for these calls is given here."}
{"molecule": "COC(=O)c1nc2c([nH]1)C(=O)C=C1N(C(=O)OC(C)(C)C)C[C@H]3C[C@]123", "values": [{"measurement": "IC50", "setting": "L1210", "value": 70, "unit": "nM"}]}
{"molecule": "COC(=O)c1nc2c3c(cc(O)c2[nH]1)N(C(=O)c1cc2cc(OC)c(OC)c(OC)c2[nH]1)C[C@H]3CCl", "values": [{"measurement": "Activity", "setting": "Betapolyomavirus macacae [1]", "value": "Active"}]}
{"molecule": "COC(=O)c1cc2c([nH]1)C(=O)C=C1N(C(=O)c3cc4cc(NC(=O)c5cc6ccccc6[nH]5)ccc4[nH]3)C[C@@H]3C[C@@]123", "values": [{"measurement": "IC50", "setting": "L1210", "value": 0.15, "unit": "nM"}]}
{"molecule": "COC(=O)c1cc2c([nH]1)C(=O)C=C1N(C(=O)c3cc4cc(OC)c(OC)c(OC)c4[nH]3)C[C@H]3C[C@]123", "values": [{"measurement": "Activity", "setting": "Betapolyomavirus macacae [2]", "value": "Active"}]}
{"molecule": "COC(=O)c1nc2c([nH]1)C(=O)C=C1N(C(=O)c3cc4cc(OC)c(OC)c(OC)c4[nH]3)C[C@H]3C[C@]123", "values": [{"measurement": "Activity", "setting": "Betapolyomavirus macacae [2]", "value": "inactive"}, {"measurement": "IC50", "setting": "L1210", "value": 0.05, "unit": "nM"}]}
{"molecule": "COC(=O)c1nc2c([nH]1)C(=O)C=C1N(C(=O)c3cc4cc(NC(=O)c5cc6ccccc6[nH]5)ccc4[nH]3)C[C@H]3C[C@]123", "values": [{"measurement": "IC50", "setting": "L1210", "value": 0.04, "unit": "nM"}]}
{"molecule": "COC(=O)c1nc2c([nH]1)C(=O)C=C1N(C(=O)OC(C)(C)C)C[C@@H]3C[C@@]123", "values": [{"measurement": "IC50", "setting": "L1210", "value": 1100, "unit": "nM"}]}
{"molecule": "COC(=O)c1cc2c([nH]1)C(=O)C=C1N(C(=O)c3cc4cc(NC(=O)c5cc6ccccc6[nH]5)ccc4[nH]3)C[C@H]3C[C@]123", "values": [{"measurement": "IC50", "setting": "L1210", "value": 0.004, "unit": "nM"}]}
{"molecule": "COC(=O)c1nc2c([nH]1)C(=O)C=C1N(C(=O)c3cc4cc(OC)c(OC)c(OC)c4[nH]3)C[C@@H]3C[C@@]123", "values": [{"measurement": "IC50", "setting": "L1210", "value": 2.2, "unit": "nM"}]}
{"molecule": "COC(=O)c1nc2c([nH]1)C(=O)C=C1N(C(=O)OC(C)(C)C)CC3CC123", "note": "(stereo unspecified)", "values": [{"measurement": "Stability", "setting": "[3]", "value": "Stable"}, {"measurement": "T1/2", "setting": "[4]", "value": 34.7, "unit": "h"}, {"measurement": "Stability", "setting": "[5]", "value": "Stable"}, {"measurement": "Stability", "setting": "[6]", "value": "Stable"}, {"measurement": "Stability", "setting": "[7]", "value": "Stable"}, {"measurement": "Stability", "setting": "[8]", "value": "Stable"}]}
{"molecule": "COC(=O)c1cc2c([nH]1)C(=O)C=C1N(C(=O)OC(C)(C)C)CC3CC123", "note": "(stereo unspecified)", "values": [{"measurement": "Stability", "setting": "[3]", "value": "Stable"}, {"measurement": "T1/2", "setting": "[4]", "value": 177, "unit": "h"}, {"measurement": "Stability", "setting": "[5]", "value": "Stable"}, {"measurement": "Stability", "setting": "[9]", "value": "Stable"}, {"measurement": "Stability", "setting": "[6]", "value": "Stable"}, {"measurement": "Stability", "setting": "[7]", "value": "Stable"}, {"measurement": "Stability", "setting": "[8]", "value": "Stable"}]}
{"molecule": "Cc1c[nH]c2c1[C@@]13C[C@@H]1CN(C(=O)OC(C)(C)C)C3=CC2=O", "values": [{"measurement": "K", "setting": "[10]", "value": 5.26, "unit": "×10⁻⁶ /s"}, {"measurement": "T1/2", "setting": "[11]", "value": 37, "unit": "h"}]}
{"molecule": "COC(=O)c1nc2c([nH]1)C(=O)C=C1N(C(=O)c3cc4cc(NC(=O)c5cc6ccccc6[nH]5)ccc4[nH]3)C[C@@H]3C[C@@]123", "values": [{"measurement": "IC50", "setting": "L1210", "value": 0.7, "unit": "nM"}]}
